Screening data from PubChem.
TbMetRS inhib = T. brucei MetRS inhibitors, primary screen, biochemical, luminescence; inhibition, % at 11.9 µM; 360,000 compounds, 0.4% hits; purified T. brucei MetRS, ATP depletion, Kinase-Glo luminescence; AID 624268, 2012;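 active means inhibition above a per-plate cutoff of the control wells' mean inhibition plus 3 SD, cut at about 5.5% in these data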;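 further: 0% = DMSO wells median and 100% = median of wells with control inhibitor compound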
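assay system = parasite MetRS enzyme | timing = 15 min preincubation, 2 h reaction, all 25 °C | evaluation = percent inhibition relative to median high and low control wells | medium = HEPES buffer containing pyrophosphatase, BSA, spermine, DTT | compound = single dose, 11.9 µM final nominal, 0.9% final DMSO | detection = Kinase-Glo luminescence, ATP depletion format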
ERp5 inh = inhibitors of ERp5-driven insulin aggregation, primary screen, biochemical, turbidity, absorbance 650 nm, single point; AID 651711, 2012; inhibition, % at 9.99 µM; Protein disulfide-isomerase A6 (Homo sapiens), Q15084; 350,000 compounds, 0.05% hits; 90 min;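 active means mean replicate inhibition above about 25%, with every replicate also reaching it, limit read from the data, passing the limit was not always enough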
PDI turbidity = inhibitors of human PDI, primary screen, biochemical, turbidity, single point, plate reader | Protein disulfide-isomerase (Homo sapiens), P07237 | PDI insulin aggregation turbidity, A650, 90 min | inhibition, % at 10 µM | 350,000 compounds, 0.052% hits;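 active means mean inhibition across replicates of 30% or more, whatever share of single replicates reach that level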
Target sequence (P07237 whole entry, looked up): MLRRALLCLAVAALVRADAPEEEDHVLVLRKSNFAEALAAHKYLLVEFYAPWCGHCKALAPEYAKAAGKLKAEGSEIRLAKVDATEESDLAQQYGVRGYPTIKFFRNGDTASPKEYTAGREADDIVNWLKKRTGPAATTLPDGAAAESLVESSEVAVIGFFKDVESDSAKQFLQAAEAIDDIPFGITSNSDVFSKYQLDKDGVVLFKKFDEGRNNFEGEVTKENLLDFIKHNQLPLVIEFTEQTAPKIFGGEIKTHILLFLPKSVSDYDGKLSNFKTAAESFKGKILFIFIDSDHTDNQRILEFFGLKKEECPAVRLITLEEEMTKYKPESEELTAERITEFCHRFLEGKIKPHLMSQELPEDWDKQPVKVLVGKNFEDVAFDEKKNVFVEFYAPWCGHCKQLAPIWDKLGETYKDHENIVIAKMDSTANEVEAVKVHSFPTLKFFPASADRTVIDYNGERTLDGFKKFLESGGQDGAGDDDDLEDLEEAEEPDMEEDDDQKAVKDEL
TbMetRS confirm = T. brucei MetRS inhibitors, confirmation, biochemical, luminescence. AID 624412, 2012. shares compounds with TbMetRS inhib. 1,400 compounds, 93% hits. inhibition, % at 11.9 µM. T. brucei MetRS enzyme, luminescence (ATP depletion); in the data active means inhibition above about 7%
Jurkat cytotox = Jurkat T cell cytotoxicity, cytotoxicity control for T. brucei MetRS inhibitor project, luminescence, high throughput | shares compounds with TbMetRS inhib | Jurkat cells viability, ATP luminescence | inhibition, % at 8.3 µM | 1,400 compounds, 12% hits; in the data active means inhibition above about 15%;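 further: 0% = vehicle and 100% = reference inhibitor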
Tb MetRS inh FP = T. brucei MetRS inhibitors, orthogonal assay for T. brucei MetRS inhibitor project, biochemical, fluorescence polarization; shares compounds with TbMetRS inhib; purified T. brucei MetRS; inhibition, % at 11.9 µM; 1,400 compounds, 44% hits; AID 651607, 2012; in the data active means inhibition above about 17%;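 further: 0% = vehicle wells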
Active calls of the source: *; . = not tested or not shown. Most compounds without a hit are left out; they make up all but 0.4% or so of the library.

SMILES	TbMetRS inhib	ERp5 inh	PDI turbidity	TbMetRS confirm	Jurkat cytotox	Tb MetRS inh FP
CN(C)c1ccc(CNC(=O)c2cc(S(=O)(=O)N3CCOCC3)cn2C)cc1	1	-1	.	.	.	.
Cc1noc(C)c1NC(=O)N(C)C[C@@H]1Oc2ccc(NS(=O)(=O)c3cn(C)cn3)cc2C(=O)N([C@H](C)CO)C[C@@H]1C	.	1	.	.	.	.
O=C(CCCSc1ccccc1)Nc1nc(-c2ccco2)c(-c2ccco2)s1	0	0	7	.	.	.
COCC(=O)N1C[C@H](C)[C@H](OC)CN(C)C(=O)c2cc(NC(=O)Nc3cccc(F)c3)ccc2OC[C@@H]1C	34*	1	.	43*	-3	18*
CC(C)NC(=O)N(C)C[C@H]1Oc2ncc(-c3cccc(C#N)c3)cc2C(=O)N([C@H](C)CO)C[C@@H]1C	.	-3	.	.	.	.
COc1ccc(-n2c(N)c(C(=O)NCc3ccco3)c3nc4ccccc4nc32)cc1	-1	.	-4	.	.	.
O=C(Cn1c(CO)nc2ccccc21)Nc1cc(C(F)(F)F)ccc1N1CCOCC1	14*	.	-4	26*	-2	4
N#C/C(=C/c1ccc(O)c(O)c1)C(=O)NCc1ccc(Cl)cc1	15*	2	8	36*	17*	11
CCC(=O)Nc1ccc2c(c1)OC[C@H](C)N(Cc1cccnc1)C[C@@H](C)[C@H](OC)CN(C)C2=O	.	-1	.	.	.	.
CCc1ccc(NC(=O)Cn2c(=O)oc3cc(S(=O)(=O)N4CCOCC4)ccc32)cc1	15*	-4	1	12*	1	5
O=C(O)c1cccc(-n2c(O)c(C=C3N=c4ccccc4=N3)sc2=S)c1	18*	-5	-8	41*	-3	14
CCOc1ccc(N2C(=O)CC(SCc3nc4ccccc4[nH]3)C2=O)cc1 (configuration not stated)	2	-1	5	.	.	.
Cc1ccc2[nH]c3c(N4CCN(Cc5ccccc5)CC4)ncnc3c2c1	8.1*	.	-7	18*	15*	4
C=CCOC(=O)c1oc(COC[C@@H](NC(=O)N(C)Cc2ccccc2)c2ccccc2)c(C(=O)OC)c1C(=O)OC	.	7	.	.	.	.
C[C@H](CO)N1C[C@H](C)[C@H](CN(C)C(=O)c2ccccn2)Oc2cc(C#Cc3ccccc3)ccc2S1(=O)=O	.	-1	.	.	.	.
C=CCc1cccc(CNc2nc3ccccc3n2C)c1O	28*	-8	1	46*	-1	26*
COc1ccc(CNC(=O)CSc2nnc3c(n2)[nH]c2ccc(F)cc23)cc1	33*	-1	1	92*	-4	66*
CCCNC(=O)Nc1ccc2c(c1)C(=O)N(C)C[C@@H](OC)[C@@H](C)CN(C(C)=O)[C@H](C)CO2	.	-5	.	.	.	.
COc1ccc(NC(=O)Nc2ccc3c(c2)C(=O)N([C@H](C)CO)C[C@H](C)[C@@H](CN(C)C(=O)Nc2ccccc2)OCCCC[C@@H](C)O3)cc1	.	0	.	.	.	.
O=c1[nH]c(COc2ccccc2)nc2ccccc12	-1	1	0	.	.	.
COc1ccc2c3c(n(C)c2c1)[C@H](CO)N(Cc1cccnc1)CC31CN(C(=O)NC(C)C)C1	.	4	.	.	.	.
COc1cccc(C2CC(c3ccc(Cl)cc3Cl)Nc3nc(N)nn32)c1 (configuration not stated)	8.3*	.	5	13*	4	5
COc1ccc(NC(=S)N2CCC(c3nc4ccc(Cl)cc4[nH]3)CC2)c(OC)c1	15*	0	-1	36*	1	24*
CCCC(C(=O)O)n1c(O)c(C=C2N=c3ccccc3=N2)sc1=S (configuration not stated)	5.8*	-7	5	33*	-6	10
Cc1ccc(-c2ccc(CCC(=O)O)n2-c2ccc(O)cc2)cc1	0	.	9	.	.	.
SMILES	TbMetRS inhib	ERp5 inh	PDI turbidity	TbMetRS confirm	Jurkat cytotox	Tb MetRS inh FP
O=C(NCCc1ccc(F)cc1)Nc1ccccc1	1	0	5	.	.	.
C/C=C/c1ccc2c(c1)[C@@H]1[C@@H](CCN1S(=O)(=O)c1ccccc1C)[C@H](CO)N2	.	5	.	.	.	.
Cc1nnc(Nc2ccc(C(=O)O)cc2)[nH]c1=O	6.8*	-2	-3	14*	0	3
O=C(/C(=C/c1ccc(Cl)cc1)c1nc2ccccc2[nH]1)c1ccccc1	6.6*	.	0	3	98*	4
COCC(=O)Nc1ccc2c(c1)OC[C@@H](C)N(CCc1ccccc1)C[C@@H](C)[C@H](OC)CN(C)C2=O	.	-2	.	.	.	.
C[C@@H]1CCCCO[C@@H](CN(C)S(=O)(=O)c2cccs2)[C@@H](C)CN([C@@H](C)CO)C(=O)c2cc(NC(=O)CCCN(C)C)ccc2O1	.	0	.	.	.	.
COc1cccc(NC(=O)C[C@@H]2CC[C@@H]3[C@@H](COc4ccc(NC(=O)C5CCCCC5)cc4C(=O)N3C)O2)c1	.	-4	.	.	.	.
COc1cc(/C=N/Nc2nc3ccccc3[nH]c2=O)ccc1O	-1	-2	-1	.	.	.
Cc1ccc(Nc2nc(-c3c(C)nc4ncccn34)cs2)cc1	1	.	0	.	.	.
COc1ccc(C(=O)OCC(=O)c2ccc3c(c2)NC(=O)CO3)cc1OC	0	6	-1	.	.	.
CCC(=O)Nc1ccc2c(c1)OC[C@@H](C)N(Cc1ccccc1OC)C[C@@H](C)[C@H](OC)CN(C)C2=O	.	3	.	.	.	.
C[C@H](CO)N1C[C@H](C)[C@H](CN(C)Cc2cccnc2)Oc2cc(C#CC3CCCCC3)ccc2S1(=O)=O	.	1	.	.	.	.
C[C@@H]1CCCCO[C@@H](CN(C)C(=O)CCC(F)(F)F)[C@H](C)CN([C@@H](C)CO)C(=O)c2cc(NC(=O)NC3CCCCC3)ccc2O1	.	-4	.	.	.	.
O=C(NCC(O)c1nc2ccccc2[nH]1)c1cc2ccccc2[nH]1 (configuration not stated)	51*	1	.	68*	0	40*
Cc1ccc(Nc2nc3ccccc3[nH]2)nc1	8.1*	.	14	26*	-1	13
Cc1noc(C)c1S(=O)(=O)N(C)C[C@H]1Oc2ccc(NC(=O)C3CCCCC3)cc2CC(=O)N([C@H](C)CO)C[C@H]1C	.	-4	.	.	.	.
COc1ccc(-c2ccc(C(=O)Nc3cccc(C(C)=O)c3)c3occc23)c(C)c1	0	-2	5	.	.	.
Cc1ccc(NC(=O)CSc2nnc3c(n2)[nH]c2ccccc23)cc1	1	2	2	.	.	.
O=C(Nc1ccccc1F)N1C[C@H]2[C@@H](c3ccccc31)[C@@H](CO)N2C(=O)C1CCCC1	.	1	.	.	.	.
O=C1CC(SCc2nc3ccccc3[nH]2)C(=O)N1c1ccc(F)c(Cl)c1 (configuration not stated)	29*	.	2	21*	7	6
O=C(CC1SC(=O)N(c2ccccc2)C1=O)Nc1ccc(Br)cc1 (configuration not stated)	0	2	-1	.	.	.
Cc1ccc2nc(NC(=O)C3CCN(S(=O)(=O)c4cccs4)CC3)sc2c1	0	.	-5	.	.	.
Oc1ccc(Cl)cc1CNc1cnc2ccccc2c1	13*	18	-4	14*	30*	10
